Assay results taken from ChEMBL document CHEMBL2040768, “Synthesis, antimicrobial and cytotoxic activities of sulfone linked bis heterocycles” (Eur J Med Chem, 2012).
Activity calls are given as the source filed them. No cut-off for these calls is given here.

Experiments:
Klebsiella pneumoniae [1] = test: Antibacterial activity against Klebsiella pneumoniae at 50 ug/ml after 24 hrs by agar well diffusion method; type: functional; details: for zone of inhibition at 50 µg/mL: read-out: DIZ
Procedure, shortened: (§1)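 Agar well diffusion. Nutrient plates swabbed with 24 h broth culture of the bacterium; 6 mm wells bored and loaded with DMSO solutions of compound (wells at 50 and 100 per well). Chloramphenicol positive control, DMSO negative control. Plates held 37 °C, 24 h; inhibition zone diameter (mm) measured, mean of duplicates.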

A549 = test: Cytotoxicity against human A549 cells up to 0.2 mM after 72 hrs by MTT assay
Aspergillus niger [2] = test: Antifungal activity against Aspergillus niger at 50 ug/ml after 48 hrs by agar well diffusion method; type: functional; details: for zone of inhibition at 50 µg/mL: read-out: DIZ
Procedure, shortened: (§2)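 Fungal agar well diffusion. Plates swabbed with fungal culture, 6 mm wells filled with DMSO solutions of compound (50 and 100 per well). Ketoconazole positive and DMSO negative controls. Plates incubated 28 °C for 48 h; zone of inhibition diameter (mm) read, average of duplicates.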

Bacillus subtilis [3] = test: Antibacterial activity against Bacillus subtilis at 100 ug/ml after 24 hrs by agar well diffusion method; type: functional; details: for zone of inhibition at 100 µg/mL: read-out: DIZ; procedure, shortened: as §1
Staphylococcus aureus [4] = test: Antibacterial activity against Staphylococcus aureus at 50 ug/ml after 24 hrs by agar well diffusion method; type: functional; details: for zone of inhibition at 50 µg/mL: read-out: DIZ; procedure, shortened: as §1
Aspergillus niger [5] = test: Antifungal activity against Aspergillus niger at 100 ug/ml after 48 hrs by agar well diffusion method; type: functional; details: for zone of inhibition at 100 µg/mL: read-out: DIZ; procedure, shortened: as §2
Penicillium chrysogenum [6] = test: Antifungal activity against Penicillium chrysogenum at 50 ug/ml after 48 hrs by agar well diffusion method; type: functional; details: for zone of inhibition at 50 µg/mL: read-out: DIZ; procedure, shortened: as §2
Klebsiella pneumoniae [7] = test: Antibacterial activity against Klebsiella pneumoniae at 100 ug/ml after 24 hrs by agar well diffusion method; type: functional; details: for zone of inhibition at 100 µg/mL: read-out: DIZ; procedure, shortened: as §1
Bacillus subtilis [8] = test: Antibacterial activity against Bacillus subtilis at 50 ug/ml after 24 hrs by agar well diffusion method; type: functional; details: for zone of inhibition at 50 µg/mL: read-out: DIZ; procedure, shortened: as §1
Staphylococcus aureus [9] = test: Antibacterial activity against Staphylococcus aureus at 100 ug/ml after 24 hrs by agar well diffusion method; type: functional; details: for zone of inhibition at 100 µg/mL: read-out: DIZ; procedure, shortened: as §1
Pseudomonas aeruginosa [10] = test: Antibacterial activity against Pseudomonas aeruginosa at 100 ug/ml after 24 hrs by agar well diffusion method; type: functional; details: for zone of inhibition at 100 µg/mL: read-out: DIZ; procedure, shortened: as §1
Penicillium chrysogenum [11] = test: Antifungal activity against Penicillium chrysogenum at 100 ug/ml after 48 hrs by agar well diffusion method; type: functional; details: for zone of inhibition at 100 µg/mL: read-out: DIZ; procedure, shortened: as §2
Pseudomonas aeruginosa [12] = test: Antibacterial activity against Pseudomonas aeruginosa at 50 ug/ml after 24 hrs by agar well diffusion method; type: functional; details: for zone of inhibition at 50 µg/mL: read-out: DIZ; procedure, shortened: as §1

SMILES	zone of inhibition at 50 µg/mL (Klebsiella pneumoniae [1]) [mm]	Activity (A549)	zone of inhibition at 50 µg/mL (Aspergillus niger [2]) [mm]	zone of inhibition at 100 µg/mL (Bacillus subtilis [3]) [mm]	zone of inhibition at 50 µg/mL (Staphylococcus aureus [4]) [mm]	zone of inhibition at 100 µg/mL (Aspergillus niger [5]) [mm]	zone of inhibition at 50 µg/mL (Penicillium chrysogenum [6]) [mm]	zone of inhibition at 100 µg/mL (Klebsiella pneumoniae [7]) [mm]	zone of inhibition at 50 µg/mL (Bacillus subtilis [8]) [mm]	zone of inhibition at 100 µg/mL (Staphylococcus aureus [9]) [mm]	zone of inhibition at 100 µg/mL (Pseudomonas aeruginosa [10]) [mm]	zone of inhibition at 100 µg/mL (Penicillium chrysogenum [11]) [mm]	zone of inhibition at 50 µg/mL (Pseudomonas aeruginosa [12]) [mm]	diameter of the inhibition zone (DIZ) (Klebsiella pneumoniae [1])	diameter of the inhibition zone (DIZ) (Aspergillus niger [2])	diameter of the inhibition zone (DIZ) (Aspergillus niger [5])	diameter of the inhibition zone (DIZ) (Penicillium chrysogenum [6])	diameter of the inhibition zone (DIZ) (Klebsiella pneumoniae [7])	diameter of the inhibition zone (DIZ) (Pseudomonas aeruginosa [10])	diameter of the inhibition zone (DIZ) (Penicillium chrysogenum [11])	also measured
Cc1ccc(NS(=O)(=O)Cc2nnc(CS(=O)(=O)c3c[nH]cc3S(=O)(=O)c3ccc(C)cc3)n2N)cc1	21	inactive	18	21	16	19	18	23	19	18	15	21	13	–	–	–	–	–	–	–	–
Nn1c(CS(=O)(=O)Nc2ccccc2)nnc1CS(=O)(=O)C1CNN=C1S(=O)(=O)c1ccccc1 (centres undefined)	17	inactive	13	17	13	15	14	19	15	15	14	17	12	–	–	–	–	–	–	–	–
Nn1c(CS(=O)(=O)/C=C/S(=O)(=O)c2ccccc2)nnc1CS(=O)(=O)Nc1ccccc1	26	inactive	21	26	21	24	23	28	24	23	18	26	17	–	–	–	–	–	–	–	–
Cc1ccc(NS(=O)(=O)Cc2nnc(CS(=O)(=O)c3c[nH]nc3S(=O)(=O)c3ccc(C)cc3)o2)cc1	–	inactive	–	–	–	–	–	–	–	–	–	–	–	inactive	inactive	inactive	inactive	inactive	inactive	inactive	diameter of the inhibition zone (DIZ) (Bacillus subtilis [3]): inactive; diameter of the inhibition zone (DIZ) (Staphylococcus aureus [4]): inactive; diameter of the inhibition zone (DIZ) (Bacillus subtilis [8]): inactive; diameter of the inhibition zone (DIZ) (Staphylococcus aureus [9]): inactive; diameter of the inhibition zone (DIZ) (Pseudomonas aeruginosa [12]): inactive
Cc1ccc(NS(=O)(=O)Cc2nnc(CS(=O)(=O)/C=C/S(=O)(=O)c3ccc(C)cc3)o2)cc1	–	inactive	–	–	–	–	–	–	–	–	–	–	–	inactive	inactive	inactive	inactive	inactive	inactive	inactive	diameter of the inhibition zone (DIZ) (Bacillus subtilis [3]): inactive; diameter of the inhibition zone (DIZ) (Staphylococcus aureus [4]): inactive; diameter of the inhibition zone (DIZ) (Bacillus subtilis [8]): inactive; diameter of the inhibition zone (DIZ) (Staphylococcus aureus [9]): inactive; diameter of the inhibition zone (DIZ) (Pseudomonas aeruginosa [12]): inactive
O=S(=O)(Cc1nnc(CS(=O)(=O)C2CNN=C2S(=O)(=O)c2ccc(Cl)cc2)s1)Nc1ccc(Cl)cc1 (centres undefined)	25	inactive	28	26	24	29	28	28	25	27	23	31	22	–	–	–	–	–	–	–	–
O=S(=O)(Cc1nnc(CS(=O)(=O)C2CNN=C2S(=O)(=O)c2ccccc2)o1)Nc1ccccc1 (centres undefined)	–	inactive	–	–	–	–	–	–	–	–	–	–	–	inactive	inactive	inactive	inactive	inactive	inactive	inactive	diameter of the inhibition zone (DIZ) (Bacillus subtilis [3]): inactive; diameter of the inhibition zone (DIZ) (Staphylococcus aureus [4]): inactive; diameter of the inhibition zone (DIZ) (Bacillus subtilis [8]): inactive; diameter of the inhibition zone (DIZ) (Staphylococcus aureus [9]): inactive; diameter of the inhibition zone (DIZ) (Pseudomonas aeruginosa [12]): inactive
O=S(=O)(Cc1nnc(CS(=O)(=O)C2CNN=C2S(=O)(=O)c2ccccc2)s1)Nc1ccccc1 (centres undefined)	–	inactive	–	16	12	–	–	–	14	14	–	–	–	inactive	inactive	inactive	inactive	inactive	inactive	inactive	diameter of the inhibition zone (DIZ) (Pseudomonas aeruginosa [12]): inactive
